Consider five compounds from ChEMBL document CHEMBL1765065, “Pro-soft Val-boroPro: a strategy for enhancing in vivo performance of boronic acid inhibitors of serine proteases” (J Med Chem, 2011).

Series [1] relates to Mus musculus. Kind of series: Antidiabetic activity in po dosed C57BL/KS01HSDLeprdb mouse assessed as decrease in serum glucose AUC level by oral glucose tolerance test. Format: functional, organism-based. In a few lines:
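Diabetic male C57BL/KS01HSDLeprdb mice (nondiabetic C57BL/6NHHsd as comparison) acclimated 3 weeks and fasted 4 h. Given 0.0025, 0.01, 0.025 or 0.05 mg/kg free-inhibitor equivalent by oral gavage; vehicle H2O. Oral glucose 1 g/kg given 3 h post-dose. Glucometer blood glucose at predose, 15, 30, 60, 120 and 240 min (5 mice/group); AUC.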

Series [2] relates to Mus musculus. Put plainly: Antidiabetic activity in C57BL/KS01HSDLeprdb mouse assessed as decrease in serum glucose AUC level at 0.5 mg/kg, po by oral glucose tolerance test. It counts as functional, organism-based. Set-up: dose 0.5 mg/kg.
Series [3] in a line: (§1) Toxicity in po dosed Fisher rat assessed as mortality measured up to 24 hrs. Format: organism-based. The conditions noted are these: Fisher, in vivo.
Series [4] can be described thus: Chemical stability of the compound assessed as half life at physiological pH. Format: physicochemical.
Series [5] addresses T1, Dipeptidyl peptidase 4 (Homo sapiens, UniProt P27487). Put plainly: Inhibition of DDP4 at pH 2 preincubated for 10 mins.
Target sequence in this assay (P27487 whole entry): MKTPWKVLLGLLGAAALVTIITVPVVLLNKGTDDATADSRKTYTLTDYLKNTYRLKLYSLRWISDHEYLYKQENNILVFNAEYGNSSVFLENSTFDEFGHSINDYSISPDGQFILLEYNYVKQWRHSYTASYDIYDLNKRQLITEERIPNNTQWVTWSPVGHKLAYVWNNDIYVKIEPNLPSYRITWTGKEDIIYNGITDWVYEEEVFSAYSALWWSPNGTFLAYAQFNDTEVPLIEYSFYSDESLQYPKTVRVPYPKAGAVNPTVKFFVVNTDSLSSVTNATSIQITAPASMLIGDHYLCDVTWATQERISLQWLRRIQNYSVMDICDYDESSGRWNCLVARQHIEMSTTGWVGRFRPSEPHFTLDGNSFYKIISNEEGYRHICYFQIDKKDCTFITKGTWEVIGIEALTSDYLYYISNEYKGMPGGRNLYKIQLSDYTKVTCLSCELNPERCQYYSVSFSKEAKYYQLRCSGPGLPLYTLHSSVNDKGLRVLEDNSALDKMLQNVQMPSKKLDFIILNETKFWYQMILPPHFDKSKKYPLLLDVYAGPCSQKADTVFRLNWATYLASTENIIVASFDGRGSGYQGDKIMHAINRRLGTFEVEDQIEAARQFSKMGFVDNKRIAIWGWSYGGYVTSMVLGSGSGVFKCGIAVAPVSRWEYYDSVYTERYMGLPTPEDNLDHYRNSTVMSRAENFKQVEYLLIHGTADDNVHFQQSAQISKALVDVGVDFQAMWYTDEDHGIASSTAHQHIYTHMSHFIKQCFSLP
Series [6] deals with T1, Dipeptidyl peptidase 4. Kind of series: Inhibition of DDP4 at pH 7.4 preincubated for 10 mins.
Target sequence in this assay (P27487 whole entry): as above
Series [7] in a line: Effect on pro-drug activation assessed as Chg-Pro formation by mass spectrometry. It counts as physicochemical. Summed up: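 Prodrug (10 mM stock) incubated with purified DPPIV (2 μM stock) or no enzyme in 0.1 M HEPES, 0.14 M NaCl, pH 8.0, for 10 min at 25 °C. Desalted on C18 and lyophilized. Chg-Pro detected by reverse-phase HPLC-MS scanning its m/z; Chg-Pro was the reference.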

Series [8] relates to Mus musculus. Put plainly: DDP4-mediated pro-drug activation in ip dosed wild type C57BL/6 mouse assessed as pro-drug level in serum by LC/MS analysis. Format: organism-based. The conditions noted are these: in vivo. Summed up: (§2)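 Wild-type C57BL/6 (CD26+/+) or DPPIV knockout (CD26-/-) mice, 3 per group, acclimated ≥1 week. Given 50 μg ip in PBS. Blood taken by cardiac puncture after 5 min and treated with 10% TCA. Supernatant intact prodrug quantified by reverse-phase HPLC-MS base peak chromatograms.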

Series [9] concerns Mus musculus. Put plainly: DDP4-mediated pro-drug activation in ip dosed CD26 -/- mouse assessed as pro-drug level in serum by LC/MS analysis. It counts as organism-based. As to conditions: in vivo. In a few lines: as §2
The next series concerns Rattus norvegicus. The description is as §1. As to conditions: in vivo, 24 h. It counts as organism-based.
In series [10] the target is T1, Dipeptidyl peptidase 4. Put plainly: Inhibition of DDP4 at pH 7.4 preincubated with alpha-chymotrypsin up to 8 hrs. Summed up: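 Prodrug preincubated with 0.1 mM α-chymotrypsin for 0, 0.5, 1, 2, 4, 6 or 24 h before purified DPPIV was added. The DPPIV assay then followed: 0.3 mM H-Ala-Pro-pNA, A410, HEPES/NaCl buffer.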
Target sequence in this assay (P27487 whole entry): as above
In series [11] the target is T1, Dipeptidyl peptidase 4. Put plainly: Inhibition of DDP4. In a few lines: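 Purified DPPIV (~1 nM) in 0.1 M HEPES, 0.14 M NaCl, pH 7.4 or 8.0, at 25 or 37 °C. Inhibitor (10^-5 to 10^-11 M) preincubated 10 min with enzyme before 0.3 mM H-Ala-Pro-pNA; A410 read. Stocks made in HCl pH 2.0 or buffer pH 7.4/8.0 and diluted just before use.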
Target sequence in this assay (P27487 whole entry, looked up): as the sequence (P27487 whole entry) above
A short description of series [12]: Inhibition of alpha-chymotrypsin.

SMILES strings stand for the structures. Activity calls are given as the source filed them. No cut-off for these calls is given here. Starred links: 1 amine or outer side, 2 acyl side, 3 side chain; linkers in the order of their positions; H or OH if unused. Residues, ends and D or L forms follow the SMILES beside them. *: point of attachment. Suc = O=C(CCC(=O)[*:2])[*:1]; boroPro = OB(O)[C@@H]1CCCN1*

Take `CC(C)[C@H](N)C(=O)N1CCC[C@H]1B(O)O` [TALABOSTAT]: in the series on Mus musculus [1], the Activity entry was “Dose-dependent effect”. In addition, the outcome with Mus musculus [2] was inactive. The LD50 (in general, the dose at which mortality reaches 50%) at 24 h in [3] amounted to 0.5 mg/kg.
As to `CC(=O)N[C@H](C(=O)N1CCC[C@H]1B(O)O)C(C)C`, in series [4], the half-life (usually the time in which the quantity being followed falls by half) is 30 min.
Consider `CC(C)[C@H](NC(=O)[C@@H]1CCCN1C(=O)[C@@H](N)C1CCCCC1)C(=O)N1CCC[C@H]1B(O)O`, for which the IC50 (as a rule, the midpoint of a concentration-inhibition curve) worked out at 20 nM on Dipeptidyl peptidase 4 [5] and 19 nM against Dipeptidyl peptidase 4 [6]. In addition, the Activity result is “Not Active” in series [7]; “Not Active” in the series with Mus musculus [8]; “Active” in the series with Mus musculus [9]; “Dose-dependent effect” in the series with Mus musculus [1]; “Non-toxic” in the series on Rattus norvegicus. In addition, the outcome with Mus musculus [2] was Active.
`C[C@H](NC(=O)CCC(=O)O)C(=O)N[C@@H](C)C(=O)N1CCC[C@H]1C(=O)N[C@@H](Cc1ccccc1)C(=O)N[C@@H](C)C(=O)N1CCC[C@H]1B(O)O` (Suc-AAPFA-boroPro) yielded an IC50 against Dipeptidyl peptidase 4 [10] of 0.7 nM. In addition, the inhibition result (on Dipeptidyl peptidase 4 [11]; in series [12]) was “inactive” throughout.
As for `C[C@H](NC(=O)[C@@H]1CCCN1C(=O)[C@@H](N)Cc1ccccc1)C(=O)N1CCC[C@H]1B(O)O`, the results for the IC50 against Dipeptidyl peptidase 4 [5] and on Dipeptidyl peptidase 4 [6] were 8.3 nM and 7 nM, respectively.
